The text below walks through data of ChEMBL document CHEMBL2163282, “Discovery and characterization of AZD9272 and AZD6538-Two novel mGluR5 negative allosteric modulators selected for clinical development” (Bioorg Med Chem Lett, 2012).

Each structure is given as a SMILES string. pIC50, pKd: −log10 of the molar value. ≈ marks a conversion by molar mass, not a printed value. Where only a bound is given, the exact number is not on record here.

In data set [1] the target is T1, Metabotropic glutamate receptor 5 (Homo sapiens, UniProt P41594). The experiment in a line: Negative allosteric modulation of human recombinant mGluR5 expressed in HEK293 cells expressing GLAST assessed as inhibition of DHPG-induced intracellular Ca2+ level after 30 mins by FLIPR assay.
Target sequence in this assay (P41594 whole entry): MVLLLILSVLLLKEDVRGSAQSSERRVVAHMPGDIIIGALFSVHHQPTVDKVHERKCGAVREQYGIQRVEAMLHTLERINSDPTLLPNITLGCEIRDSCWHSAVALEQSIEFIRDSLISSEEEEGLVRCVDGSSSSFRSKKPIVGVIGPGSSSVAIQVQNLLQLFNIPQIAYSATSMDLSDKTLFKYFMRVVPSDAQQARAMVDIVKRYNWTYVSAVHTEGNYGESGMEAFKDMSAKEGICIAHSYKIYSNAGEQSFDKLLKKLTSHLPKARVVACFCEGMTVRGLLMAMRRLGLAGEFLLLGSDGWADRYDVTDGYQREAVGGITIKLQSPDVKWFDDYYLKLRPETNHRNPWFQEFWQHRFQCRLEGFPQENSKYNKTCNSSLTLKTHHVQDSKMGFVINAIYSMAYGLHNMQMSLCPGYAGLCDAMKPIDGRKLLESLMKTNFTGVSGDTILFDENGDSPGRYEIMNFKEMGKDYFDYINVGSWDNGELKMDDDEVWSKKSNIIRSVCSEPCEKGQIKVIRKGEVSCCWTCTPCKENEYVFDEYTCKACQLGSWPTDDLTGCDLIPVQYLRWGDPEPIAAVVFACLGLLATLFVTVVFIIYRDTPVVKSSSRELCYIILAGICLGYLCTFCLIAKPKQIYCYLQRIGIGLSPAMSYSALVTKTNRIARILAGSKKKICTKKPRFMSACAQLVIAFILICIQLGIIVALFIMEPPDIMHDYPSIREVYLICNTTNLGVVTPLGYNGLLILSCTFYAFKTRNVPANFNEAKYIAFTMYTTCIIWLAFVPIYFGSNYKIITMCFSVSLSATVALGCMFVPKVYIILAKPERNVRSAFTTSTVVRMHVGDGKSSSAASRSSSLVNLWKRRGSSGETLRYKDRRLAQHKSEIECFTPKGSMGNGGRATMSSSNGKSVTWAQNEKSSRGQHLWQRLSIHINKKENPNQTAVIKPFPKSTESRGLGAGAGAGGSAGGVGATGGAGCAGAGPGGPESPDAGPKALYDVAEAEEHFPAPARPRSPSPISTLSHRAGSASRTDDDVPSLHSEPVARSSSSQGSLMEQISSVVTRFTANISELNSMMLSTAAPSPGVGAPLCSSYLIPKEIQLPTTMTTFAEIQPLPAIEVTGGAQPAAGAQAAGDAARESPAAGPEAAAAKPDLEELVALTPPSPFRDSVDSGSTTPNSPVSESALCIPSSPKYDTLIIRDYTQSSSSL
The target in data set [2] is T1, Metabotropic glutamate receptor 5. Put plainly: Binding affinity to human mGluR5 expressed in HEK293 cell membranes expressing GLAST assessed as per mg of protein after 1 hr by scintillation counter.
Target sequence in this assay (P41594 21-1212 limits assumed): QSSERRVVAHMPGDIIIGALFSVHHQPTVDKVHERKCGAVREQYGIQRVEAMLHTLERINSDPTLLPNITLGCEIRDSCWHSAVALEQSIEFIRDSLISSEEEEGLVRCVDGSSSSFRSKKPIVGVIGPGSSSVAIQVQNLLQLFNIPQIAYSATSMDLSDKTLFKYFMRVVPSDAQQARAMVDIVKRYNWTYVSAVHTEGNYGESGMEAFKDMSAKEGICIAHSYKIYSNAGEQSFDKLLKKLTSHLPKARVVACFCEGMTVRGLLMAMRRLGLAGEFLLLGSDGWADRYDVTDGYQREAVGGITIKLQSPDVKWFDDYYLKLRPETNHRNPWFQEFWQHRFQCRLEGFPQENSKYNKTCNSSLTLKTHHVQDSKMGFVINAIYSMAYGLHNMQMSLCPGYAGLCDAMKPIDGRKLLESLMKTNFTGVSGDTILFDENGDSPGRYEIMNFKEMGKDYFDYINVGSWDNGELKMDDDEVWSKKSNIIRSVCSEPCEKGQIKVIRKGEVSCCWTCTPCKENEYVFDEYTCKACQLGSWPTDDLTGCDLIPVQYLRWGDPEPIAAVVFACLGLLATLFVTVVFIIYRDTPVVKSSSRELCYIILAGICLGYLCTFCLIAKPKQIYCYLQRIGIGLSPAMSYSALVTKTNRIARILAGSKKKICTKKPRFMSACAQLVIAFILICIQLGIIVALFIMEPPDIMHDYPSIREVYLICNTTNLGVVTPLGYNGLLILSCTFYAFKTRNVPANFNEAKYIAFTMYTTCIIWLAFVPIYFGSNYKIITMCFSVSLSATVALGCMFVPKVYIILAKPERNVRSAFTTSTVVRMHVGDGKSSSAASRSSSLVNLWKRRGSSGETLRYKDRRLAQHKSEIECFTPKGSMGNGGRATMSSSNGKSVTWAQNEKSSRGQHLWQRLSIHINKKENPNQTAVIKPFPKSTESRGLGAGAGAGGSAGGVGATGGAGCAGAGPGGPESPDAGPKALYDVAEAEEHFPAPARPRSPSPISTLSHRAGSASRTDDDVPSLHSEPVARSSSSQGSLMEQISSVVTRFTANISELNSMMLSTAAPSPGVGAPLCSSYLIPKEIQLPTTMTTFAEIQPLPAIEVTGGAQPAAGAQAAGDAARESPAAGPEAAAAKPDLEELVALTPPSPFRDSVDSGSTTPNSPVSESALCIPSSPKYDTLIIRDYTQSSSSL
Data set [3] deals with Metabotropic glutamate receptor 5 (Rattus norvegicus, UniProt P31424). Put plainly: Binding affinity to mGluR5 in Sprague-Dawley rat striatum after 60 mins by autoradiographic analysis.
Data set [4] relates to Brain. Put plainly: Drug uptake in Sprague-Dawley rat brain at 10 and 30 nmol/kg, iv administered as infusion after 5 mins by autoradiographic analysis. Format: ADME, organism-based. The note with it: in vivo. Put shortly: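 Rats were dosed intravenously with [3H]AZD9272 at 10 or 30 nmol/kg. Five minutes later, brains were removed and sectioned sagittally. Radiolabel distribution was assessed by conventional autoradiography.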

Data set [5] addresses T1, Metabotropic glutamate receptor 5. Put plainly: Binding affinity to human mGluR5 expressed in HEK293 cell membranes expressing GLAST by scintillation counting.
Target sequence in this assay (P41594 whole entry): as the sequence (P41594 whole entry) above
For data set [6] the target is unchanged. The experiment in a line: Binding affinity to human mGluR5 expressed in HEK293 cell membranes expressing GLAST after 1 hr by scintillation counter in presence of 20 nM MPEP. In a few lines:
(§1)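 [3H]AZD9272 equilibrium saturation binding on membranes from human mGluR5-GHEK cells (HEK293 stably expressing glutamate/aspartate transporter), run without MPEP or with 10 or 20 nM MPEP; filtration termination; Kd and Bmax (pmol/mg protein) derived per assay, three separate assays.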
Target sequence in this assay (P41594 whole entry): as above

The target is the same in data set [7]. Put plainly: Binding affinity to human mGluR5 expressed in HEK293 cell membranes expressing GLAST after 1 hr by scintillation counter in absence of MPEP. Put shortly:
as §1
Target sequence in this assay (P41594 whole entry): as above

For data set [8] the target is unchanged. The experiment in a line: Binding affinity to human mGluR5 expressed in HEK293 cell membranes expressing GLAST after 1 hr by scintillation counter in presence of 10 nM MPEP. In a few lines:
as §1
Target sequence in this assay (P41594 whole entry): as above

Data set [9] can be described thus: Equilibrium solubility of the compound […]. Format: physicochemical. In a few lines: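 Solubility was measured by a dried-DMSO rapid-throughput method.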
Data set [10] in a line: Intrinsic clearance in rat liver microsomes. In kind it is ADME, Microsome. The note with it: read-out: CLH. Put shortly: (§2)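 Intrinsic clearance was determined in human or rat microsomes and expressed per min per mg protein.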
For orientation: Liver microsomes are a subcellular fraction often used to study metabolism.

Data set [11] in a line: Intrinsic clearance in human liver microsomes. Format: ADME, Microsome. The note with it: read-out: CLH. In a few lines: as §2

Chain of Metabotropic glutamate receptor 5 (Rattus norvegicus, UniProt P31424) (P31424 whole entry, the tested form may be a part): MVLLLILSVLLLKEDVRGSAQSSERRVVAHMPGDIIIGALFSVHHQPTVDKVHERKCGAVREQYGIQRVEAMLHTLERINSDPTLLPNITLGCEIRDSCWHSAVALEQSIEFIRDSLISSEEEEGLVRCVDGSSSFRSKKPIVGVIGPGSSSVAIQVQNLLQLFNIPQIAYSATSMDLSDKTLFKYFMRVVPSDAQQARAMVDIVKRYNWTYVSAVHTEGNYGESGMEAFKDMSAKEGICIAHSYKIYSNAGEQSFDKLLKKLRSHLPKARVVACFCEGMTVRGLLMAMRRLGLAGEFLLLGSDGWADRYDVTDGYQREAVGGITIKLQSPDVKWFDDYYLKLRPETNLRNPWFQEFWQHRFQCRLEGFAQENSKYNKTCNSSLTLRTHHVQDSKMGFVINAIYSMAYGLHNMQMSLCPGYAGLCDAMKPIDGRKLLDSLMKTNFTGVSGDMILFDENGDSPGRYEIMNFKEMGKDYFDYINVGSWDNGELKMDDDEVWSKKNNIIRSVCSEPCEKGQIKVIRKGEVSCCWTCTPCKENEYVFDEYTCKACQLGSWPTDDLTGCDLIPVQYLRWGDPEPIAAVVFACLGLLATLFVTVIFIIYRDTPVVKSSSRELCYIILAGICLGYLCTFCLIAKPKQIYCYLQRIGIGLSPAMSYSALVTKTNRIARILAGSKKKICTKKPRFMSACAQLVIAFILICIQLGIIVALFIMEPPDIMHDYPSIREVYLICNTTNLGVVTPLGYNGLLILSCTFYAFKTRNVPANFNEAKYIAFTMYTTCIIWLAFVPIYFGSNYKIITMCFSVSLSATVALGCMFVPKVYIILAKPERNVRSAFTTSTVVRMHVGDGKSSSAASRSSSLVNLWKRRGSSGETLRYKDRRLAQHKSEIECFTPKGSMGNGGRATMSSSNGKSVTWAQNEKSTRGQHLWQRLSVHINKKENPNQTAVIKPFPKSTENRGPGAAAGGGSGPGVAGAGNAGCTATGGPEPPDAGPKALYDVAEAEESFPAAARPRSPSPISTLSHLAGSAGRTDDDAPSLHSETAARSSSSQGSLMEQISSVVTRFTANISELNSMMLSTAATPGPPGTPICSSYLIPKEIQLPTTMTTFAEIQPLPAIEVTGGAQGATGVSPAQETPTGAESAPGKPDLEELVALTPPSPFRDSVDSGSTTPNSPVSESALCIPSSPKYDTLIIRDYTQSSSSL

Regarding `Clc1cccc(-c2nc(-c3ccccn3)no2)c1Cl`, the pIC50 (in general, the IC50 on a negative log10 scale, so that one unit is a factor of ten) in [1] is 6.56.

As for `O=[N+]([O-])c1cccc(-c2nc(-c3ccccn3)no2)c1`, the pIC50 in [1] is 6.63.

For the molecule `N#Cc1cc(F)cc(-c2nc(-c3cnccn3)no2)c1`, the negative-log IC50 (pIC50) in [1] was 5.33.

Take `N#Cc1cc(F)cc(-c2ccc(-c3ccccn3)o2)c1`: the negative logarithm of the IC50 (pIC50) in [1] was 7.21.

As to `Cc1cccc(-c2nc(-c3ccccn3)no2)c1`, the negative-log IC50 (pIC50) in data set [1] was 6.35.

As for `Fc1cccc(-c2nc(-c3ccccn3)no2)c1`, in [1], the pIC50 was 6.07.

For the molecule `Brc1cccc(-c2nc(-c3ccccn3)no2)c1`, in data set [1], the pIC50 is 6.93.

As for `Fc1cc(F)cc(-c2nc(-c3ccccn3)no2)c1`, the negative logarithm of the IC50 (pIC50) in data set [1] was 6.81.

Consider `Clc1ccccc1-c1nc(-c2ccccn2)no1`, for which the negative logarithm of the IC50 (pIC50) in [1] is 6.36.

On to `N#Cc1cc(F)cc(-c2nc(-c3ccccn3)co2)c1`, for which the negative logarithm of the IC50 (pIC50) in [1] was 7.66.

On to `Clc1cc(Cl)cc(-c2nc(-c3ccccn3)no2)c1`, for which the negative-log IC50 (pIC50) in [1] is 6.85.

`NC(=O)c1ccccc1-c1nc(-c2ccccn2)no1`: the pIC50 in [1] was 5.48.

In the case of `Cc1cccc(C#Cc2ccccc2)n1`, in [2], the Bmax turned out to be 4.4 pmol.

For `Clc1ccc(-c2nc(-c3ccccn3)no2)cc1`, in data set [1], the pIC50 is below 5.00.

Regarding `Clc1cccc(-c2nc(-c3ccccn3)no2)c1`, the pIC50 in data set [1] was 6.94.

Consider `Clc1ccc(-c2nc(-c3ccccn3)no2)cc1Cl`, for which, in [1], the pIC50 was below 5.00.

On to `FC(F)(F)Oc1cccc(-c2nc(-c3ccccn3)no2)c1`, for which the negative-log IC50 (pIC50) in [1] was 6.15.

As to `N#Cc1cc(F)cc(-c2noc(-c3ccccn3)n2)c1`, the negative logarithm of the IC50 (pIC50) in [1] was 7.64.

Regarding `[3H]c1c(F)cc(-c2nc(-c3ccc(F)cn3)no2)cc1C#N`, the negative logarithm of the Kd (pKd) (in general, the Kd on a negative log10 scale, so that one unit is a factor of ten) was 8.03 in data set [3]; 8.55 in data set [5]; 8.14 in [6]; 8.42 in data set [7]; 8.26 in data set [8]. In data set [4], the Drug uptake result is “Active”.

On to `N#Cc1cc(F)cc(-c2nc(-c3ncccn3)no2)c1`, for which the negative-log IC50 (pIC50) in [1] is 5.96.

With `FC(F)(F)c1cc(-c2nc(-c3ccccn3)no2)cc(C(F)(F)F)c1`, in data set [1], the pIC50 was below 5.00.

For the molecule `Clc1ccc(-c2nc(-c3ccccn3)no2)c(Cl)c1`, the pIC50 in [1] was 5.77.

Turning to `N#Cc1cc(F)cc(-c2nc(-c3ccccn3)no2)c1`, in [1], the negative-log IC50 (pIC50) was 7.60. Also, the concentration in solution in data set [9] (solubility) was 78.1 µM (≈ 20.8 µg/mL). The microsomal CLint in data set [10] came to 29 µL/min/mg; in data set [11], 92 µL/min/mg.

As for `N#Cc1cc(C#N)cc(-c2nc(-c3ccccn3)no2)c1`, the pIC50 in data set [1] was 6.75.

With `COc1cccc(-c2nc(-c3ccccn3)no2)c1`, the pIC50 in data set [1] was 6.27.
